Assay outcomes as filed in PubChem BioAssay.
STAT3 activator = STAT3 signaling activation; 190,000 compounds, 0.91% hits; AID 871; activation (% of control), % at 5.6 µM; U3A cells, IL-6 STAT3-luciferase reporter, luminescence; 100% = signal with IL-6 EC80 alone;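 active means activation above the screen-wide mean of compound activation plus 3 SD, cut at about 130% in these data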;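 further: 0% = background luminescence of wells with medium and substrate only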
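Material: STAT1-lacking human U3A cells, STAT3 luciferase reporter | Benchmarks: IL-6-only wells as 100% reference | Probe or stimulus: IL-6 (33 ng/mL) | Timing: Compound 1 h, then IL-6 6 h at 37 °C | Detection: Luminescence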
APP 5'UTR act = activates APP 5'UTR luciferase reporter. activation, % at 2 µM. AID 1276. 190,000 compounds, 1% hits. SH-SY5Y APP 5'UTR luciferase reporter, luminescence; zero percent = DMSO vehicle wells;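 active means activation above a set limit, based on mean plus 3 SD of controls, cut at about 140% in these data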
NF-kB expr up = NF-kB expression increase, human neuronal cells | NF-kB reporter expression; hits give high values | fold change at 12.5 µM | 190,000 compounds, 1.6% hits | AID 1239; in the data active means fold change above about 3.3
STAT1 blocker = inhibitors of IFN-gamma induced STAT1 signaling; inhibition, % at 5.5 µM; NIH 3T3 STAT1-luciferase reporter, luminescence; 200,000 compounds, 0.35% hits;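 active means inhibition above a set limit, the mean inhibition across all tested compounds plus 3 SD, cut at about 34% in these data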;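 further: 0% = IFN-gamma with DMSO and 100% = IFN-gamma with 300 µM nifuroxazide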
STAT3 blocker = inhibitors of IL-6 induced STAT3 signaling | 190,000 compounds, 0.89% hits | inhibition, % at 5.5 µM | U3A cells, IL-6 STAT3-luciferase reporter, luminescence; host cell line lacks STAT1 | AID 862;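 active means inhibition above the mean inhibition across all screened compounds plus 3 SD, cut at about 44% in these data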;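 further: 0% = DMSO only wells and 100% = 100 µM nifuroxazide control wells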
STAT1 act = increases IFN-gamma driven STAT1 reporter signal; NIH 3T3 STAT1-luciferase reporter, luminescence; 100% = IFN-gamma alone, no compound; activation (% of control), % at 5.5 µM; 200,000 compounds, 2.6% hits;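 active means activation above the screen-wide mean activation plus 3 SD, cut at about 130% in these data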;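 further: raw ratio to IFN-gamma control signal so 100% means no change and 0% no light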
* = called active by the depositor; . = not tested or not shown. The list is not random: actives were taken first. Their share in the collection is about 4.9%.

SMILES	STAT3 activator	APP 5'UTR act	NF-kB expr up	STAT1 blocker	STAT3 blocker	STAT1 act
CCOC(=O)c1sc(=NC(=O)c2ccc(C)c(C)c2)n(C)c1C	99	129	1	-31	4	127
O=C1c2ccccc2C(=O)C1c1ccc(O)cc1	84	48	3.8*	1	21	98
N/C(=N\OC(=O)Cc1ccc(Cl)cc1)c1ccncc1	95	-3	1.2	2	11	97
Cc1ccc(C)c2nc3sc(C(=O)N4CCOCC4)c(N)c3cc12	103	64	1.9	-49	-1	144*
Cc1cc(/C=c2/sc3nc4ccccc4n3c2=O)c(C)n1-c1ccccn1	13	-60	0.17	86*	104*	23
O=C(NC(=S)Nc1nc2ccc(F)cc2s1)c1ccco1	157*	107	0.84	-32	-69	130*
COc1cc(OC)cc(C(=O)N=c2sc3ccccc3n2C)c1	110	146*	1.2	-43	-10	139*
O=C(CSCc1cccc(F)c1)NCc1ccccc1	101	2	2.2	-36	6	133*
CCOC(=O)c1sc2ccccc2c1OC(=O)c1ccc(C)cc1	104	4	0.62	-4	-10	103
O=C(COC(=O)c1cccnc1Cl)NCC1CCCO1 (configuration not stated)	101	12	0.99	14	-2	87
CC1CCCN(C(=S)NC2CCCC2)C1 (configuration not stated)	102	4	1.2	1	2	98
CCc1cccc2c(C(=O)COC(=O)/C=C/c3ccccc3OC)c[nH]c12	95	8	0.99	2	2	98
CCn1c(C)cc(/C=C2\NC(=O)N(CC(=O)Nc3cccc(C)c3)C2=O)c1C	117	2	1.1	4	-9	95
CC1=[N+]([O-])C(C)(C)C(c2ccc(Br)cc2)=[N+]1[O-]	87	3	1.2	5	15	96
Cc1ccc2oc(-c3ccccc3)c(C(=O)O)c(=O)c2c1	123	166*	4*	-27	-24	124
CC(CN(C)Cc1nc(Cc2cccc(C(F)(F)F)c2)no1)CN1CCCC1 (configuration not stated)	102	-3	1.3	-1	0	99
CCc1c(C)[nH]c2nc3ccccc3n2c1=O	108	-25	1	-4	-3	104
c1ccc(-c2noc(CN3CCN(c4ccccc4)CC3)n2)cc1	105	.	1.1	2	3	98
O=C(Nc1ccc(N2CCOCC2)cc1N1CCOCC1)c1cccs1	104	-21	0.83	1	-5	95
COc1ccc(C(C)=O)c2c1OCCO2	109	2	1.1	-8	-4	107
Cc1cccc(/C(N)=N/OC(=O)c2ccc(Br)o2)c1	117	50	2.9	-32	-24	132*
Cn1cccc1C(=O)C(=O)Nc1ccccc1	79	145*	5.9*	-23	28	121
O=c1cc(-c2ccc(F)cc2)oc2ccccc12	97	26	.	-37	8	133*
CCOc1ccc(C(=O)N/N=C/c2ccccc2[N+](=O)[O-])cc1	95	140*	2	-38	10	134*
Cc1ccc2c(Cl)c(C(=O)NCCc3ccccc3)sc2c1	87	111	2.7	-40	17	136*
SMILES	STAT3 activator	APP 5'UTR act	NF-kB expr up	STAT1 blocker	STAT3 blocker	STAT1 act
COc1cc(NC(=O)CSc2nc3ccccc3n2-c2ccccc2)c(C)cc1[N+](=O)[O-]	100	-5	1.3	8	-2	92
O=C(NC1CCCCC1)C(c1ccccn1)N(C(=O)c1csnn1)C1CCCCC1 (configuration not stated)	99	43	1.1	1	4	97
COc1cccc(Nc2nc(-c3ccc4c(c3)OCCO4)cs2)c1	110	162*	2.9	-53	-9	148*
COc1cc2c(cc1NC(=O)C(C)Sc1nc3ccccc3n1C)oc1ccccc12 (configuration not stated)	119	6	0.87	4	-22	97
CCC(C)(C)c1ccc2c(c1)C(=O)c1ccccc1C2=O	115	182*	1.6	-29	-21	126
Cc1ccc(NS(=O)(=O)c2cc(NC(=O)c3ccc4c(c3)NC(=O)CS4)ccc2Cl)c(C)c1	106	0	0.56	-8	-2	106
N#Cc1cnc(SCC(=O)NNC(=O)COc2cccc3ccccc23)nc1N	102	1	1	-1	-4	101
CC(C)c1ccc(C2NC(=O)NC3=C2CCc2ccccc23)cc1 (configuration not stated)	91	-2	0.84	4	15	96
